Experimental data published in ChEMBL document CHEMBL3797104, “Triazole tethered C5-curcuminoid-coumarin based molecular hybrids as novel antitubulin agents: Design, synthesis, biological investigation and docking studies” (Eur J Med Chem, 2016).
Activity calls are given as the source filed them. No cut-off for these calls is given here.

How the values were obtained:
Assay type in all cases: functional
[1] = Cytotoxicity against human THP1 cells assessed as growth inhibition at 50 uM after 48 hrs by SRB assay; settings: THP-1, 48 h, read-out: GI
Method in brief: (§1)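 Single-concentration screen at 50 µM. Cells grew 24 h at 37 °C, then had 48 h exposure in complete medium.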

[2] = Cytotoxicity against human HCT116 cells assessed as growth inhibition at 50 uM after 48 hrs by SRB assay; settings: HCT-116, 48 h, read-out: GI; method in brief: as §1
PC-3 = assay: Cytotoxicity against human PC3 cells assessed as growth inhibition at 50 uM after 48 hrs by SRB assay; method in brief: as §1
[3] = Cytotoxicity against human COLO205 cells assessed as growth inhibition at 50 uM after 48 hrs by SRB assay; settings: COLO 205, 48 h, read-out: GI; method in brief: as §1

Row | Structure (SMILES) | inhibition of growth at 50 µM [1] | inhibition of growth at 50 µM [2] | growth inhibition (GI) (PC-3) | inhibition of growth at 50 µM [3]
1 | COc1cc(/C=C/C(=O)/C=C/c2ccco2)ccc1OCc1cn(CCCCCOc2cc(=O)oc3ccccc23)nn1 | 39% | 37% | inactive | 33%
2 | COc1cc(/C=C/C(=O)/C=C/c2cccc3ccccc23)ccc1OCc1cn(CCCCOc2cc(=O)oc3ccccc23)nn1 | 54% | 56% | inactive | 50%
3 | COc1ccccc1/C=C/C(=O)/C=C/c1ccc(OCc2cn(CCCCCOc3cc(=O)oc4ccccc34)nn2)c(OC)c1 | 37% | 33% | inactive | 30%
4 | COc1cc(/C=C/C(=O)/C=C/c2ccccc2)ccc1OCc1cn(CCCOc2cc(=O)oc3ccccc23)nn1 | 48% | 45% | inactive | 43%
5 | COc1ccc(/C=C/C(=O)/C=C/c2ccc(OCc3cn(CCCCCOc4cc(=O)oc5ccccc45)nn3)c(OC)c2)cc1 | 39% | 35% | inactive | 30%
6 | COc1ccc(/C=C/C(=O)/C=C/c2ccc(OCc3cn(CCCOc4cc(=O)oc5ccccc45)nn3)c(OC)c2)cc1 | 56% | 54% | inactive | 53%
7 | COc1cc(/C=C/C(=O)/C=C/c2ccccc2)ccc1OCc1cn(CCCCCOc2cc(=O)oc3ccccc23)nn1 | 26% | 24% | inactive | 22%
8 | COc1cc(/C=C/C(=O)/C=C/c2cc(OC)c(OC)c(OC)c2)ccc1OCc1cn(CCCCCOc2cc(=O)oc3ccccc23)nn1 | 55% | 53% | inactive | 51%
9 | COc1cc(/C=C/C(=O)/C=C/c2ccccc2)ccc1OCc1cn(CCCCOc2cc(=O)oc3ccccc23)nn1 | 36% | 34% | inactive | 31%
10 | COc1cccc(/C=C/C(=O)/C=C/c2ccc(OCc3cn(CCCOc4cc(=O)oc5ccccc45)nn3)c(OC)c2)c1 | 58% | 55% | inactive | 52%
11 | COc1cc(/C=C/C(=O)/C=C/c2ccco2)ccc1OCc1cn(CCCOc2cc(=O)oc3ccccc23)nn1 | 57% | 51% | inactive | 59%
12 | COc1cc(/C=C/C(=O)/C=C/c2cccs2)ccc1OCc1cn(CCCOc2cc(=O)oc3ccccc23)nn1 | 54% | 58% | inactive | 55%
13 | COc1ccccc1/C=C/C(=O)/C=C/c1ccc(OCc2cn(CCCOc3cc(=O)oc4ccccc34)nn2)c(OC)c1 | 50% | 53% | inactive | 57%
14 | COc1ccc(/C=C/C(=O)/C=C/c2ccc(OCc3cn(CCCCCOc4cc(=O)oc5ccccc45)nn3)c(OC)c2)cc1OC | 47% | 45% | inactive | 43%
15 | COc1ccccc1/C=C/C(=O)/C=C/c1ccc(OCc2cn(CCCCOc3cc(=O)oc4ccccc34)nn2)c(OC)c1 | 40% | 43% | inactive | 47%
16 | COc1cc(/C=C/C(=O)/C=C/c2ccco2)ccc1OCc1cn(CCCCOc2cc(=O)oc3ccccc23)nn1 | 49% | 47% | inactive | 43%
